Screening data deposited in PubChem BioAssay by several laboratories.
GRIN3A LBD mod: NR3A (human) ligand-binding domain modulation | NR3A LBD differential scanning fluorimetry, Tm shift; 0% = protein alone, 100% = glycine-bound protein | Tm shift relative to glycine control, % at 25 µM | actives 2.5% (n = 340,000);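 active = melting temperature shift of at least 10% of the positive control shift, at one fixed dose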
T cruzi repl: T. cruzi replication inhibition; T. cruzi beta-gal in NIH3T3, luminescence, 90 h; inhibition, % (no concentration beside the values); actives 1.4% (n = 300,000);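 active = mean inhibition across valid replicates above about 55%, limit read from the data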;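 also: signal also drops with host cell toxicity which is not excluded here; 0% = plate median of DMSO wells and 100% = zero luminescence signal; higher percent means less beta-gal luminescence so fewer parasites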
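System – NIH/3T3 host cells with β-galactosidase reporter T. cruzi · Doses – single 50 nL compound addition per well in DMSO · Reagent – 5000 T. cruzi trypomastigotes/well · Medium – Low-serum DMEM with 2% FBS · Timing – ≥90 h infection period, 3 h prior cell attachment · Evaluation – parasite load inhibition, % · Technique – GalScreen luminescence, 60 min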
CSC inhib: blocks cancer stem cells. cancer stem cell-like cells viability, luminescence. inhibition, % at 7.5 µM. actives 1.1% (n = 300,000). AID 2717; in the data active = inhibition above about 75%; tested in HMLE shEcad cells
CHOP inhibitor: inhibitors of CHOP induction in ER stress response. actives 3.8% (n = 220,000). inhibition, % at 10 µM. CHO-K1 CHOP-promoter luciferase, tunicamycin-induced, 15-18 h;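 active = compounds that reduced the stress-induced luciferase reporter signal by more than about 70% of percent inhibition, limit read from the data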;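 also: 0% = tunicamycin plus vehicle and 100% = wells without tunicamycin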
Beta apoptosis: beta cell apoptosis inhibition | INS-1E cytokine-induced death, ATP luminescence, 48 h; percent of positive-control rescue, neutral wells zero | protection from apoptosis, % (test concentration not listed) | actives 0.8% (n = 300,000);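 active = Every replicate reaches about 75%, or at least half do and their mean reaches it too, limit read from the data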;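 also: 0% = cytokine-treated negative control wells and 100% = positive control rescue; higher means more ATP so stronger rescue from cytokine killing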
PREPL inhibitor: inhibitors of human prolyl oligopeptidase-like enzyme PREPL. AID 2751. recombinant PREPL, fluorescence polarization activity-based probe. actives 0.68% (n = 320,000). Q4J6C6. inhibition, % at 5.96 µM; in the data active = inhibition above about 43%;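 also: 0% = enzyme with DMSO and 100% = wells lacking enzyme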
Target sequence (Q4J6C6 whole entry, looked up): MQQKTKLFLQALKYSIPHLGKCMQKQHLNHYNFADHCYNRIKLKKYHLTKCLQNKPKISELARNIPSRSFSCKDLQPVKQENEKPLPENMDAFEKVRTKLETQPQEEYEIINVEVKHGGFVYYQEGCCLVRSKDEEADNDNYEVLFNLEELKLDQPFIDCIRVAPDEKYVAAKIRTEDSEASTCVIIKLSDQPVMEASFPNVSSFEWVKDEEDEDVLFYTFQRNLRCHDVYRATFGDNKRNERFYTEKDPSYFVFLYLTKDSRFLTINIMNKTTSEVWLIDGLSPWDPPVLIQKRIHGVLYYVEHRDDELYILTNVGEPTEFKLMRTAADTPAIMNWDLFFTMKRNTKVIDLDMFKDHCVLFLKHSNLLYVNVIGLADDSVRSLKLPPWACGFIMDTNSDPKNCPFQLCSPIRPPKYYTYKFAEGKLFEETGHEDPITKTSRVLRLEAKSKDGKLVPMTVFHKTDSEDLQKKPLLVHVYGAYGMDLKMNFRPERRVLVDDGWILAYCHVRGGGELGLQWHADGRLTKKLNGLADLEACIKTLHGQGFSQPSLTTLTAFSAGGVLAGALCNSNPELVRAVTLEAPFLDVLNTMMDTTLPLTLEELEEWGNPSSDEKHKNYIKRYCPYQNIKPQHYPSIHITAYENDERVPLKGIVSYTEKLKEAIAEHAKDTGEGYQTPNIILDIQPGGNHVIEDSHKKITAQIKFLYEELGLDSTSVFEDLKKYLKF
* marks the source's active call; other numbers are inactive results; . = no result shown. Compounds with a hit are over-represented: about 6.7% of the library has one in this group of screens.

SMILES	GRIN3A LBD mod	T cruzi repl	CSC inhib	CHOP inhibitor	Beta apoptosis	PREPL inhibitor
CC(Nc1ncnc2ccccc12)c1ccccc1 (centres undefined)	0	10	22	.	96*	-4
Oc1ccc(N2CCN(c3nc(-c4cccs4)nc4ccccc34)CC2)cc1	0	8	87*	43	-1	6
O=C(N/N=C/c1cccnc1)c1ccc(NC(=O)c2ccc(Cl)cc2)cc1	14*	2	.	.	9	-1
O=C(/C=C/c1ccco1)Nc1nc(-c2ccccn2)cs1	-25	60*	-12	-112	5	7
N/C(=N\OC(=O)c1cccc2ccccc12)c1cccc([N+](=O)[O-])c1	26*	13	2	63	-7	19
C#CCOCCOCCOCCNc1nc(N2CCN(C(=O)CCCCCCCCCCNC(=O)[C@H](CCCCN)n3cc(CCO)nn3)CC2)nc(N2CCN(C(=O)CCCCCCCCCCNC(=O)[C@@H]([C@H](C)O)n3cc(C)nn3)CC2)n1	4	.	-1	.	-5	40
CCO[C@@H]1OC(C(=O)N2CCN(Cc3ccc4c(c3)OCO4)CC2)=C[C@H](C2CCCCC2)[C@H]1CCCO	-2	72*	7	24	-4	34
O=C(Nc1nnc(Cc2ccc([N+](=O)[O-])cc2)s1)Nc1ccccc1F	-6	-16	2	74*	4	-22
COc1ccc(OCC(O)CNC(=O)c2ccc(OC)cc2)cc1 (centres undefined)	31*	-2	-8	6	4	3
O=C(NC1CCCCC1)N1CCC(c2nc3ccc(Cl)cc3[nH]2)CC1	-1	-9	.	79*	-12	3
N#Cc1cnc(Nc2ccc(F)cc2)nc1N	13*	-10	-5	15	1	3
COc1ccc(S(=O)(=O)N(C)CC(=O)NC2CCCCC2)cc1Cl	11*	-17	3	10	-1	-1
CC(Nc1ccc(Br)cc1)C(=O)N/N=C/c1ccccc1OCc1ccccc1 (centres undefined)	1	-1	-14	92*	-2	-3
Cc1ccc(NC(=S)Nc2ccc(Cl)c(Cl)c2)c(OC(F)F)c1	15*	-13	.	82*	-7	0
COc1ccc(/C=N\NC(=O)c2ccc([N+](=O)[O-])cc2)cc1COc1c(F)c(F)cc(F)c1F	5	.	5	.	-6	.
Cc1cc(C)c(Nc2cc(S(=O)(=O)O)c(N)c3c2C(=O)c2ccccc2C3=O)c(C)c1	547*	.	94*	39	16	57*
COc1cc(NC(=O)c2cccc(S(=O)(=O)N3CCCCC3)c2)cc(OC)c1OC	1	.	-7	.	1	9
Cc1ccccc1-c1n[nH]c(=S)n1/N=C/c1c(C)nn(-c2ccccc2)c1C	5	5	32	30	-9	8
COC(=O)[C@H](C)NC(=O)Nc1ccc(OC)c(OC)c1	2	-4	0	-5	0	10
CCOC(=O)c1c(NC(=O)c2nn(CC)cc2Br)sc2c1CCCCC2	-5	49	85*	6	7	24
Oc1ccc(COCc2ccccc2)c2cccnc12	-3	47	73	.	99*	5
Cc1cccc(NC(=O)Cc2coc3ccc4ccccc4c23)n1	-2	-6	22	39	-2	7
Cc1cc(NC(=O)COC(=O)c2ccccc2Cl)no1	-2	.	-1	.	-7	2
CC(=O)Nc1ccc(NC(=O)CCOc2ccccc2C)cc1	2	1	2	.	.	-1
COc1ccc(CN(C)CC(=O)Nc2cccc(S(=O)(=O)N(C)c3ccccc3)c2)c(OC)c1	2	.	0	.	-4	13
SMILES	GRIN3A LBD mod	T cruzi repl	CSC inhib	CHOP inhibitor	Beta apoptosis	PREPL inhibitor
Cc1ccc(-c2cnc(NC(=O)c3cccc(Br)c3)s2)c(C)c1	-2	-17	9	-6	6	7
Clc1ccc(Cn2ncc3c(NCc4ccccc4)ncnc32)c(Cl)c1	.	8	77*	81*	-11	5
CCCCNc1c(-c2ccc(OC)c(SC(C)CC)c2)nc2ccc(C)cn12 (centres undefined)	-39	.	100*	.	120*	24
Cc1[nH]c2ccccc2c1/C=N/NS(=O)(=O)c1ccccc1	-6	-6	-8	23	3	22
CCOc1ccccc1N(C(=O)Nc1cccc(Cl)c1)C1=NC(C)CS1 (centres undefined)	-1	-16	0	21	-7	3
O=C(CCCn1c(=S)[nH]c2cc3c(cc2c1=O)OCO3)NCc1ccccc1Cl	-3	18	-21	.	4	-3
COC(=O)c1sc(N2C(=O)c3oc4ccccc4c(=O)c3C2c2cccc(O)c2)nc1C (centres undefined)	-1	-13	-4	75*	-3	-4
Cc1ccc(CNC(=O)c2nnn(CC(=O)Nc3cc(C)cc(C)c3)c2N)cc1	20*	21	-6	.	.	-8
CSc1ncccc1C(=O)NC1CCN(Cc2ccccc2)CC1	2	22	0	.	-5	6
CCCOc1cc(NCc2ccccc2)c2ncn(C(C)C)c2c1	7	.	46	.	124*	11
COc1ccc(C(=O)Nc2cccc(-c3cc4ccccc4oc3=O)c2)cc1[N+](=O)[O-]	11*	.	-6	58	-4	-14
CCOC(=O)c1sc(NC(=O)CSc2nnnn2-c2ccc(C)c(C)c2)nc1C	1	3	-10	93*	1	-4
Cc1cc(C)c(S(=O)(=O)c2c(C)cccc2C)c(OCC(C)C)n1	0	6	20	74*	-6	-8
Cc1ccc(C(=O)CSc2nc(C(C)C)nc3ccccc23)cc1	0	1	50	-5	-1	-4
c1ccc(C[n+]2csc3ccccc32)cc1	5	39	-8	18	6	5
COc1ccc(C(=O)Nc2ccccc2C(=O)N/N=C/c2ccco2)cc1	-1	-2	21	-28	8	20
COc1ccc(Cl)cc1NC(=O)CN1CCC(n2nnc3cc(C)ccc32)CC1	-2	38	38	73*	29	16
O=[N+]([O-])c1ccc2cn[nH]c2c1	14*	-14	40	5	-7	0
Cc1ccc(S(=O)(=O)Nc2nc3ccccc3nc2N2CCOCC2)cc1	0	.	-10	.	1	7
CCOC(=O)c1sc2nc(N3CCOCC3)c3c(c2c1N)CCCC3	-1	32	1	48	-4	21
CC(C)C(NC(=O)c1c(F)cccc1F)C(=O)OCN1C(=O)c2ccccc2C1=O (centres undefined)	2	.	.	.	2	6
CC(C)Oc1cc2oc(=O)c3c(c2cc1Cl)CCC3	2	-3	-21	82*	2	-7
C/C(=C\C(=O)c1ccc(Cl)cc1)Nc1ccc(N2CCOCC2)cc1	0	26	-1	67	3	11
CCOc1ccc(NC(=O)CC(=O)Nc2ccc(OCC)cc2)cc1	2	5	-6	.	-4	2
O=C(CSCc1ccccc1)N/N=C/c1cc2c(cc1Br)OCO2	-2	-17	-14	57	-3	-7
